# Laboratory results as given in ChEMBL document CHEMBL1128420, “Novel steroidal inhibitors of human cytochrome P45017 alpha (17 alpha-hydroxylase-C17,20-lyase): potential agents for the treatment of prostatic cancer” (J Med Chem, 1995).
# Assays:
# [1] = biological target: T1, Steroid 17-alpha-hydroxylase/17,20 lyase (Homo sapiens, UniProt P05093); assay: Ability to inhibit the Steroid 17-alpha-hydroxylase/17,20 lyase enzyme by 50%.
# T1 sequence (P05093 whole entry): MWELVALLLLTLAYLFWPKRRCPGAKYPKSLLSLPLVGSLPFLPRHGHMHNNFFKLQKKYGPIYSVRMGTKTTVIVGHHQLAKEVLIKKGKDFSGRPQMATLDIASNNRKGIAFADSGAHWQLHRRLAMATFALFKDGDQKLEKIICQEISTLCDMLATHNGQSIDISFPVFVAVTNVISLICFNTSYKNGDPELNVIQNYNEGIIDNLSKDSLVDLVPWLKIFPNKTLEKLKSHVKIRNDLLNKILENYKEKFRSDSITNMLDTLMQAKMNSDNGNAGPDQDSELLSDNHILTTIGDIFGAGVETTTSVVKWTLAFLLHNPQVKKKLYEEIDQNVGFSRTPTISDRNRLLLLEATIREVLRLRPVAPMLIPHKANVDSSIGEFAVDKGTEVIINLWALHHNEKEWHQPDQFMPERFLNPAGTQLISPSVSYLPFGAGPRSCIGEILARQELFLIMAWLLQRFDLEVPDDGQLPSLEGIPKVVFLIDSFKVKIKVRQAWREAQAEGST
# [2] = biological target: T1, Steroid 17-alpha-hydroxylase/17,20 lyase; assay: Ability to inhibit the C17,20-lyase enzyme by 50% using 17-alpha-hydroxyprogesterone as substrate.
# [3] = Inhibition of Steroid 5-alpha-reductase; parameters: species or system Homo sapiens
# Summary of the method: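 Testosterone 5α-reductase from human benign prostatic tissue.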
# Aromatase = biological target: T2, Aromatase (Homo sapiens, UniProt P11511); assay: Inhibition of Cytochrome P450 19A1
# T2 sequence (P11511 whole entry): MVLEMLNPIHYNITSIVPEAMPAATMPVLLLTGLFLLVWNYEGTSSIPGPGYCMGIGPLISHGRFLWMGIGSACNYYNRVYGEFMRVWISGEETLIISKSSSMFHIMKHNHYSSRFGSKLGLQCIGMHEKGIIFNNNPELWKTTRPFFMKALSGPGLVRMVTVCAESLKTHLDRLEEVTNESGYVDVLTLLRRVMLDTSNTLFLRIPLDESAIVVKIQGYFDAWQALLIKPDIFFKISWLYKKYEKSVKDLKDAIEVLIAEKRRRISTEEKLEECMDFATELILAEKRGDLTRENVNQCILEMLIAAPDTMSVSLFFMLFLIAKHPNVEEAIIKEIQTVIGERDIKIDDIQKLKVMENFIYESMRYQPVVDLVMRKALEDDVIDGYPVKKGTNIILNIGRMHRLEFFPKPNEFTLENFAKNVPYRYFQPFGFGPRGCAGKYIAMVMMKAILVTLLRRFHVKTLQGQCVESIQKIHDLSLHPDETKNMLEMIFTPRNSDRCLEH
# Summary of the method: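 Aromatase from the microsomal fraction of human placenta.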
SMILES,IC50 [1] [nM],IC50 [2] [nM],IC50 [3] [nM],IC50 (Aromatase) [nM]
"C[C@]12CCC3C(CC=C4C[C@@H](O)CC[C@@]43C)C1CCC2c1ccncc1 (single isomer, unassigned)",160,53,–,–
C[C@]12CCC(=O)C=C1CCC1C2CC[C@]2(C)C(c3cccnc3)=CCC12 (some centres not stated),–,–,10000,1800
C[C@]12CC[C@H](O)CC1=CCC1C2CC[C@@]2(C)C1CC[C@@H]2c1cccnc1 (some centres not stated),47,23,–,–
C[C@]12CCC3C(CC[C@H]4CC(=O)CC[C@]34C)C1CC=C2c1cccnc1 (some centres not stated),4.7,3,–,–
C[C@]12CC[C@H](O)CC1=CC[C@@H]1[C@@H]2CC[C@]2(C)C(c3ccncc3)=CC[C@@H]12,4000,1000,–,> 20000
C[C@]12CCC(=O)C=C1CCC1C2C(=O)C[C@]2(C)C(c3cccnc3)=CCC12 (some centres not stated),13,2.9,–,–
C[C@]12CC[C@H](O)CC1=CC[C@@H]1[C@@H]2CC[C@]2(C)C(c3cccnc3)=CC[C@@H]12 [ABIRATERONE],–,–,> 50000,> 20000
C[C@]12CCC(Oc3c(F)c(F)c(C(F)(F)F)c(F)c3F)=CC1=CCC1C2CC[C@]2(C)C(c3cccnc3)=CCC12 (some centres not stated),> 10000,> 10000,–,–
C[C@]12CC[C@H](O)CC1=CC[C@@H]1[C@@H]2CC[C@]2(C)C(c3ccccn3)=CC[C@@H]12,270,76,–,> 20000
C[C@]12CCC(O)CC1=CCC1C2CC[C@]2(C)C(Cc3ccccn3)=CCC12 (some centres not stated),> 10000,> 10000,–,–
